Data reported in ChEMBL document CHEMBL1123853, “A novel class of cardiotonics. Synthesis and pharmacological properties of [4-(substituted-amino)phenyl]pyridazinones and related derivatives” (1987).

Experiments:
Canis familiaris [1] = experiment: Inotropic activity determined by evaluating the % change in Heart Rate (HR) at a dose of 3 ug/kg administered intravenously […]; type: functional, Canis lupus familiaris
Outline: (§1)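 Mongrel dogs of either sex, 7–15 kg, anesthetized with sodium pentobarbital (30 mg/kg iv), open-chest, intubated and ventilated on room air. Compounds given intravenously. A femoral artery catheter with pressure transducer recorded SBP and DBP. dP/dtmax, right ventricular contractile force, cardiac output and heart rate were also recorded, as % change at each iv dose.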

Canis familiaris [2] = experiment: Inotropic activity determined by evaluating the maximum rate of rise in left ventricular pressure at a dose of 1 ug/kg administered intravenously […]; type: functional, Canis lupus familiaris, Muscle tissue; outline: as §1
Canis familiaris [3] = species: Canis familiaris; experiment: Positive inotropic in the isolated papillary muscle of the dog.; type: functional, Canis lupus familiaris
Outline: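 Right ventricular anterior papillary muscle with septum, from mongrel dogs (7–12 kg, pentobarbital 30 mg/kg iv). It was perfused at about 100 mmHg via the septal artery with blood from a heparinized donor dog and paced at 120/min (1 ms pulses, about 1.5× threshold). Isometric tension was recorded. Saline solutions were injected intra-arterially, with amrinone as reference. ED15 (15% rise in developed tension) was taken from log dose-response curves. Results are mean ± SEM (n = 7) or mean ± range (n = 2).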

Canis familiaris [4] = experiment: Inotropic activity determined by evaluating the maximum rate of rise in left ventricular pressure at a dose of 10 ug/kg administered intravenously […]; type: functional, Canis lupus familiaris, Muscle tissue; outline: as §1
Canis familiaris [5] = experiment: Inotropic activity determined by evaluating the % change in Systolic Blood Pressure (SBP) at a dose of 3 ug/kg administered intravenously […]; type: functional, Canis lupus familiaris, Muscle tissue; outline: as §1
Canis familiaris [6] = experiment: Inotropic activity determined by evaluating the % change in Diastolic Blood Pressure (DBP) at a dose of 10 ug/kg administered intravenously […]; type: functional, Canis lupus familiaris; outline: as §1
Canis familiaris [7] = experiment: Inotropic activity determined by evaluating the maximum rate of rise in left ventricular pressure at a dose of 3 ug/kg administered intravenously […]; type: functional, Canis lupus familiaris, Muscle tissue; outline: as §1
Canis familiaris [8] = experiment: Inotropic activity determined by evaluating the % change in contractile force (CF) of right ventricle at a dose of 1 ug/kg administered intravenously […]; type: functional, Canis lupus familiaris, Heart right ventricle; outline: as §1
Canis familiaris [9] = species: Canis familiaris; experiment: Positive inotropic activity determined in the […](that produced 30% increase in dose- response curves [dP/dt(max)]); type: functional; settings: Canis lupus familiaris
Outline: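 In the anesthetized open-chest dog (mongrel, 7–15 kg, pentobarbital 30 mg/kg iv, ventilated on room air), compounds were given intravenously and LV dP/dtmax was recorded. The dose giving a 30% rise in dP/dtmax was read from the dose-response curves. Results are mean ± SEM (n = 3) or mean ± range (n = 2).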

Canis familiaris [10] = experiment: Inotropic activity determined by evaluating the % change in Cardiac out put (CO)at a dose of 10 ug/kg administered intravenously […]; type: functional, Canis lupus familiaris; outline: as §1
Canis familiaris [11] = experiment: Inotropic activity determined by evaluating the % change in Diastolic Blood Pressure (DBP) at a dose of 3 ug/kg administered intravenously […]; type: functional, Canis lupus familiaris; outline: as §1
Canis familiaris [12] = experiment: Inotropic activity determined by evaluating the % change in Cardiac out put (CO)at a dose of 1 ug/kg administered intravenously […]; type: functional, Canis lupus familiaris; outline: as §1
Canis familiaris [13] = experiment: Inotropic activity determined by evaluating the % change in Heart Rate (HR) at a dose of 1 ug/kg administered intravenously […]; type: functional, Canis lupus familiaris; outline: as §1
Canis familiaris [14] = experiment: Inotropic activity determined by evaluating the % change in Systolic Blood Pressure (SBP) at a dose of 10 ug/kg administered intravenously […]; type: functional, Canis lupus familiaris; outline: as §1
Canis familiaris [15] = experiment: Inotropic activity determined by evaluating the % change in contractile force (CF) of right ventricle at a dose of 10 ug/kg administered intravenously […]; type: functional, Canis lupus familiaris, Heart right ventricle; outline: as §1
Canis familiaris [16] = experiment: Inotropic activity determined by evaluating the % change in Cardiac out put (CO)at a dose of 3 ug/kg administered intravenously […]; type: functional, Canis lupus familiaris; outline: as §1
Canis familiaris [17] = experiment: Inotropic activity determined by evaluating the % change in Diastolic Blood Pressure (DBP) at a dose of 1 ug/kg administered intravenously […]; type: functional, Canis lupus familiaris; outline: as §1
Canis familiaris [18] = experiment: Inotropic activity determined by evaluating the % change in Heart Rate (HR) at a dose of 10 ug/kg administered intravenously […]; type: functional, Canis lupus familiaris; outline: as §1
Canis familiaris [19] = experiment: Inotropic activity determined by evaluating the % change in contractile force (CF) of right ventricle at a dose of 3 ug/kg administered intravenously […]; type: functional, Canis lupus familiaris, Heart right ventricle; outline: as §1
Canis familiaris [20] = experiment: Inotropic activity determined by evaluating the % change in Systolic Blood Pressure (SBP) at a dose of 1 ug/kg administered intravenously […]; type: functional, Canis lupus familiaris, Muscle tissue; outline: as §1
Canis familiaris [21] = experiment: Inotropic activity determined by evaluating the % change in Systolic Blood Pressure (SBP) at a dose of 30 ug/kg administered intravenously […]; type: functional, Canis lupus familiaris, Muscle tissue; outline: as §1
Canis familiaris [22] = experiment: Inotropic activity determined by evaluating the maximum rate of rise in left ventricular pressure at a dose of 30 ug/kg administered intravenously […]; type: functional, Canis lupus familiaris, Muscle tissue; outline: as §1
Canis familiaris [23] = experiment: Inotropic activity determined by evaluating the % change in Heart Rate (HR) at a dose of 30 ug/kg administered intravenously […]; type: functional, Canis lupus familiaris; outline: as §1
Canis familiaris [24] = experiment: Inotropic activity determined by evaluating the % change in Cardiac out put (CO)at a dose of 30 ug/kg administered intravenously […]; type: functional, Canis lupus familiaris; outline: as §1
Canis familiaris [25] = experiment: Inotropic activity determined by evaluating the % change in contractile force (CF) of right ventricle at a dose of 30 ug/kg administered intravenously […]; type: functional, Canis lupus familiaris, Heart right ventricle; outline: as §1
Canis familiaris [26] = experiment: Inotropic activity determined by evaluating the % change in Diastolic Blood Pressure (DBP) at a dose of 30 ug/kg administered intravenously […]; type: functional, Canis lupus familiaris; outline: as §1

Structure (SMILES) | Change of HR (Canis familiaris [1]) [%] | ED15 (Canis familiaris [3]) [µg] | dP/dt (Canis familiaris [4]) [%] | Change of SBP (Canis familiaris [5]) [%] | Change of DBP (Canis familiaris [6]) [%] | dP/dt (Canis familiaris [7]) [%] | ED30 (Canis familiaris [9]) [µg/kg] | Change of CO (Canis familiaris [10]) [%] | Change of DBP (Canis familiaris [11]) [%] | Change of SBP (Canis familiaris [14]) [%] | Change of CF (Canis familiaris [15]) [%] | Change of CO (Canis familiaris [16]) [%] | Change of HR (Canis familiaris [18]) [%] | Change of CF (Canis familiaris [19]) [%] | further results
CC1CC(=O)NN=C1c1ccc(Nc2ccncc2)cc1.Cl (stereo not given) | 15.8 | 1.5 | 58.4 | -14.1 | -31.4 | 19.5 | 4.4 | 24.5 | -21.2 | -23.6 | 61.5 | 11.7 | 25.1 | 22.7 | dP/dt (Canis familiaris [2]): 8.1%; Change of CF (Canis familiaris [8]): 7.9%; Change of CO (Canis familiaris [12]): 5.1%; Change of HR (Canis familiaris [13]): 3.4%; Change of DBP (Canis familiaris [17]): -7.3%; Change of SBP (Canis familiaris [20]): -4.7%
Cl.O=C1CCC(c2ccc(Nc3ccncc3)cc2)=NN1 | 5.8 | 4.1 | 37.3 | -7.9 | -22 | 20.9 | 8.5 | 17.2 | -10.9 | -16.1 | 56.4 | 12.6 | 9.9 | 34.4 | Change of SBP (Canis familiaris [21]): -24.9%; dP/dt (Canis familiaris [22]): 69.1%; Change of HR (Canis familiaris [23]): 17.4%; Change of CO (Canis familiaris [24]): 27.7%; Change of CF (Canis familiaris [25]): 78.9%; Change of DBP (Canis familiaris [26]): -32.9%
